Converted amounts (≈) assume the structure as drawn.
Experiments:
Human alphaherpesvirus 1 = assay: Antiviral activity against HSV1; type: functional, organism-based
Summary of the method: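 Herpes simplex type 1 antiviral test by colorimetric method per Skehan; IC50 read-out; acyclovir as reference.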

Plasmodium falciparum [1] = assay: Antimicrobial activity against Plasmodium falciparum; type: functional, organism-based
Summary of the method: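 P. falciparum K1 (multidrug-resistant) kept in culture per Trager–Jensen; microculture radioisotope test; growth read as [3H]-hypoxanthine uptake; IC50 = concentration giving 50% fewer parasites; artemisinin as reference standard.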

Plasmodium falciparum [2] = assay: Antimalarial activity against Plasmodium falciparum K1 by [3H]hypoxanthine uptake; type: functional, organism-based
Summary of the method: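 Multidrug-resistant K1 parasites cultured per Trager–Jensen. In vitro microculture radioisotope test, with parasite growth read as [3H]-hypoxanthine uptake. IC50 is the concentration giving 50% reduction in parasite growth. Artemisinin run as standard.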

[3] = Cytotoxicity against human BC clls; type: functional, cell-based
Summary of the method: (§1)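 Human breast cancer (BC) and small cell lung cancer (NCI-H187) lines; colorimetric assay per Skehan; IC50 read-out; ellipticine as reference.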

[4] = system: Mycobacterium tuberculosis; assay: Antimicrobial activity against Mycobacterium tuberculosis H37Ra by microplate alamar blue assay; type: functional
Summary of the method: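 M. tuberculosis H37Ra in microplate Alamar Blue assay; MIC read-out; isoniazid and kanamycin sulfate as reference drugs.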

NCI-H187 = assay: Cytotoxicity against human NCI-H187 cells; type: functional, cell-based; summary of the method: as §1

Row | Structure (SMILES) | IC50 (Human alphaherpesvirus 1) [µg/mL] | MIC [4] [µg/mL] | other results
1 | O=C(O)CCCC#CC#CCCCCCCCCCCCc1ccco1 | 47 (≈ 132 µM) |  | IC50 (Plasmodium falciparum [1]): 50 µg/mL (≈ 140 µM)
2 | COC(=O)CCCC#CC#CCCCCCCCCCCCc1ccco1 |  |  | IC50 (Plasmodium falciparum [1]): 3.7 µg/mL (≈ 9.99 µM)
3 | Nc1nc2c(ncn2COCCO)c(=O)[nH]1 [ACYCLOVIR] | 1.1 (≈ 4.88 µM) |  | 
4 | O=C(O)CCCC#CCCCCCCCCCCCCCc1ccco1 | 19.4 (≈ 53.8 µM) |  | 
5 | C[C@@H]1CC[C@H]2[C@@H](C)C(=O)O[C@@H]3O[C@@]4(C)CC[C@@H]1[C@]32OO4 [ARTEMISININ] |  |  | IC50 (Plasmodium falciparum [2]): 0.001 µg/mL (≈ 0.00354 µM)
6 | Cc1c2ccncc2c(C)c2c1[nH]c1ccccc12 [ELLIPTECINE] |  |  | IC50 [3]: 0.32 µg/mL (≈ 1.3 µM)
7 | OCCCCCCCCCCCCCC#CC#CCCCCc1ccco1 |  | 6.25 (≈ 16.9 µM) | IC50 (NCI-H187): 12.4 µg/mL (≈ 33.5 µM)
8 | COC(=O)CCCC#CCCCCCCCCCCCCCc1ccco1 |  | 3.1 (≈ 8.28 µM) | 
9 | NNC(=O)c1ccncc1 [ISONIAZID] |  | 0.04 (≈ 0.292 µM) | 
10 | NC[C@H]1O[C@H](O[C@H]2[C@H](O)[C@@H](O[C@H]3O[C@H](CO)[C@@H](O)[C@H](N)[C@H]3O)[C@H](N)C[C@@H]2N)[C@H](O)[C@@H](O)[C@@H]1O.O=S(=O)(O)O [KANAMYCIN SULFATE] |  | 2 | 

Reference: ChEMBL document CHEMBL1157224, “2-substituted furans from the roots of Polyalthia evecta” (J Nat Prod, 2006)
